From PubChem BioAssay
Rows were chosen to be rich in hits. Some 2.4% of all compounds tested hit in one or more screens of this group.
NPY Y2 blocker: NPY-Y2 receptor antagonists, primary screen, cell-based; Neuropeptide Y receptor type 2 (Homo sapiens), P49146; NPY-Y2 expressing cells, antagonist mode; inhibition, % at 2.7 µM; hit rate 0.99% among 140,000; AID 793, 2007
NPY-Y1 antag: NPY-Y1 receptor antagonists, primary screen, cell-based. Neuropeptide Y receptor type 1 (Homo sapiens), P25929. HEK293-CNG Y1 cells, membrane potential fluorescence; NPY at EC95, then isoproterenol. inhibition, % at 3.6 µM. hit rate 1% among 200,000;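 active means inhibition above the campaign mean inhibition of all tested compounds plus 3 SD, cut at about 20% in these data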
Target sequence (P25929 whole entry, looked up): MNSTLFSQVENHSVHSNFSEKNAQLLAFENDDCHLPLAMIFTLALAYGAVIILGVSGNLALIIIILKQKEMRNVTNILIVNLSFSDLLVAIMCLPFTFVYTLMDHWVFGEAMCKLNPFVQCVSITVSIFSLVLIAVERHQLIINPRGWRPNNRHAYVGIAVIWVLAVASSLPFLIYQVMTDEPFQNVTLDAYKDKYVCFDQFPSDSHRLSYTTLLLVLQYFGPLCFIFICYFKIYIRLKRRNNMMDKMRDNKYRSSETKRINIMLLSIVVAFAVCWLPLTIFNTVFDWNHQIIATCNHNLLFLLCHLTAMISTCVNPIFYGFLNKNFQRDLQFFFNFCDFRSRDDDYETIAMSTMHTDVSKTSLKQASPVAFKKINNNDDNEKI
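Test system: HEK293 cells co-expressing NPY Y1 receptor and cyclic-nucleotide gated channel; Also added: NPY (25 nM), isoproterenol (1 µM), Ro 20-1724 (25 µM); Compound dosing: one concentration, 3.6 µM, in 0.4% DMSO; Timing: dye 3 h, compound 60 min room temperature, stimulation 45 min; Technique: Membrane-potential fluorescent dye readout.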
S1P4 antag: S1P4 receptor antagonists, primary screen, cell-based; Sphingosine 1-phosphate receptor 4 (Homo sapiens), O95977; S1P4-expressing cells, antagonist mode, reporter read-out; inhibition, % at 4.98 µM; hit rate 0.26% among 220,000; in the data active means inhibition above about 29%
S1P4 agonist: S1P4 receptor agonists, primary screen, cell-based; AID 1509, 2009; S1P4-expressing cell line, agonist reporter assay; activation, % at 4.98 µM; hit rate 0.35% among 220,000; in the data active means activation above about 11%
NPY-Y2 PAM-ag: NPY-Y2 potentiators or agonists, primary screen, cell-based | Neuropeptide Y receptor type 2 (Homo sapiens), P49146 | cells expressing NPY-Y2, potentiator/agonist read-out | activation, % at 3.6 µM | hit rate 0.45% among 220,000; in the data active means activation above about 27%;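 further: cells stimulated with NPY near EC25 plus isoproterenol at EC100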
NPY1 pot ag: NPY-Y1 receptor potentiators or agonists, primary screen, cell-based | Neuropeptide Y receptor type 1 (Homo sapiens), P25929 | activation, % at 3.6 µM | hit rate 0.37% among 220,000 | AID 1304, 2008 | NPY-Y1 expressing cells, potentiator/agonist activation; in the data active means activation above about 33%, passing the limit was not always enough;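 further: cells stimulated with NPY at EC10 then isoproterenol at EC100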
NPY1 antag conf: NPY-Y1 receptor antagonists, retest of hits, confirmation, HEK293-CNG cells, membrane potential fluorescence, triplicate; shares compounds with NPY-Y1 antag; cAMP; NPY challenge against isoproterenol-raised cAMP; inhibition, % at 3.6 µM; hit rate 21% among 1,200; AID 1254, 2008; in the data active means inhibition above about 20%
NPY-Y2 antag ct: NPY-Y2 receptor antagonists, selectivity check, confirmation, counter-screen for NPY-Y1 antagonist project, HEK293-CNG cells, membrane potential fluorescence, triplicate; shares compounds with NPY-Y1 antag; antagonism; cells given NPY, then isoproterenol; inhibition, % at 3.6 µM; hit rate 28% among 1,200
NPY-Y1 pot conf: NPY-Y1 potentiators or agonists, confirmation, cell-based. shares compounds with NPY1 pot ag. cell-based NPY-Y1 potentiator/agonist assay. activation, % at 3.6 µM. hit rate 20% among 280. AID 1546, 2009; in the data active means activation above about 45%;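 further: cells challenged with NPY at its EC10 plus isoproterenol stimulus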
NPY-Y2 counter: NPY-Y2 potentiators or agonists, counter-screen for NPY-Y1 potentiator project, cell-based, fluorescence; shares compounds with NPY1 pot ag; HEK293-CNG cells, membrane-potential fluorescence (FLIPR), 1536-well; activation, % at 3.6 µM; hit rate 20% among 280; AID 1649, 2009; in the data active means activation above about 33%
NPY-Y1 ag: NPY-Y1 direct agonists without NPY, confirmation, counter-screen for NPY-Y1 potentiator project, cell-based, fluorescence | shares compounds with NPY1 pot ag | HEK293 Y1-CNGC, membrane potential fluorescence, agonist mode | activation, % at 3.6 µM | hit rate 50% among 280 | AID 1697, 2009;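 active means percent activation above the mean of DMSO-only control wells plus 3 SD of those wells, cut at about 18% in these data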;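 further: cells challenged with isoproterenol plus Ro 20-1724 with no NPY in test wells; Y1 agonism lowers isoproterenol-driven cAMP and reduces probe fluorescence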
NPY-Y2 ag: NPY-Y2 direct agonists without NPY, counter-screen for NPY-Y1 potentiator project, cell-based, fluorescence; shares compounds with NPY1 pot ag; HEK293 Y2-CNGC, membrane potential fluorescence, agonist mode; activation, % at 3.6 µM; hit rate 67% among 280; AID 1698, 2009;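 active means activation above the solvent-only control wells' mean plus 3 SD, cut at about 11% in these data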;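 further: agonism lowers cAMP so well fluorescence drops in active wells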
CNGC counter: CNGC cAMP sensor activity inhibitors, counter-screen for NPY-Y1 potentiator/agonist project, cell-based, HEK293-CNG parental, membrane potential fluorescence, Y1 set; inhibition, % at 3.6 µM; hit rate 42% among 280; AID 1704, 2009; isoproterenol cAMP; shares compounds with NPY1 pot ag;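 active means inhibition above the mean of stimulated solvent-only control wells plus 3 SD, cut at about 22% in these data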
S1P4 agonist cf: S1P4 receptor agonists, retest, confirmation, cell-based, high throughput. shares compounds with S1P4 agonist. S1P4 agonist cell-based reporter assay. hit rate 7% among 740. activation, % at 4.98 µM; in the data active means activation above about 12%
S1P1 agonist: S1P1 receptor agonists, human, counter-screen for S1P4 agonist project, cell-based; shares compounds with S1P4 agonist; activation, % at 4.98 µM; hit rate 4% among 740; S1P1 agonist cell-based assay, activation; in the data active means activation above about 21%
S1P4 antag cf: S1P4 receptor antagonists, human, confirmation, cell-based; shares compounds with S1P4 antag; inhibition, % at 4.98 µM; S1P4-expressing cell line, antagonist mode, reporter read-out; hit rate 71% among 520; in the data active means inhibition above about 30%
S1P1 antag: S1P1 receptor antagonists, human, counter-screen for S1P4 antagonist project, cell-based; shares compounds with S1P4 antag; cell-based S1P1 antagonist counterscreen, inhibition; inhibition, % at 4.98 µM; hit rate 37% among 520; AID 1564, 2009; in the data active means inhibition above about 40%;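 further: receptor stimulated with S1P near its EC80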
Large screens that a line does not name were inactive (follow-up assays come after a bar, where shown). Unless noted, no stated cut-off is given here; in the data, active means inhibition above about 17%; inactive means the rest.

C(=Nc1ccc(Nc2ccccc2)cc1)c1ccc2ccccc2c1	NPY1 pot ag 46 | NPY-Y1 pot conf inactive | NPY-Y2 counter inactive | NPY-Y1 ag inactive | NPY-Y2 ag inactive | CNGC counter inactive
Cc1nn(Cc2cccc(C(=O)NN)c2)c(C)c1Cl	none (no result: NPY Y2 blocker, NPY-Y1 antag)
O=C1N=c2ccccc2=C1c1sc(=S)n(Cc2ccccc2Cl)c1O	NPY1 pot ag 72 (no result: NPY Y2 blocker, NPY-Y1 antag) | NPY-Y1 pot conf inactive | NPY-Y2 counter 38 | NPY-Y1 ag 25 | NPY-Y2 ag 30 | CNGC counter 30
O=C(CN1c2ccccc2Sc2ccccc21)NNC(=O)Nc1cccc(Cl)c1	NPY1 pot ag 50.0 (no result: NPY Y2 blocker, NPY-Y1 antag) | NPY-Y1 pot conf 47.9 | NPY-Y2 counter inactive | NPY-Y1 ag 45.5 | NPY-Y2 ag 36.2 | CNGC counter 39.9
CC(=O)OC1COC(OC2C(O)C(C)OC(OC3C(OC4CCC5(C)C(CCC6(C)C5CC=C5C7CC(C)(C)CCC7(C(=O)O)CCC56C)C4(C)CO)OCC(O)C3O)C2O)C(O)C1OC(C)=O (centres undefined)	NPY-Y1 antag 23.1, NPY1 pot ag 60.2 (no result: NPY Y2 blocker) | NPY1 antag conf 22.3 | NPY-Y2 antag ct inactive | NPY-Y1 pot conf 83.4 | NPY-Y2 counter 67.9 | NPY-Y1 ag 57.6 | NPY-Y2 ag 61.6 | CNGC counter 47.3
Cc1ccc(NC(=O)CSc2nc3ccccc3c(=O)n2CCCC(=O)NCCCN2CCOCC2)cc1C	none (no result: NPY Y2 blocker)
CC1CCC(C(C)C)C(OCC(O)CN2CCCC(C)C2)C1 (centres undefined)	NPY-Y1 antag 28.5, NPY1 pot ag 47.3 (no result: NPY Y2 blocker) | NPY1 antag conf 26.8 | NPY-Y2 antag ct 21.3 | NPY-Y1 pot conf inactive | NPY-Y2 counter inactive | NPY-Y1 ag inactive | NPY-Y2 ag 13.8 | CNGC counter inactive
Clc1ccc2nc(N3CCNCC3)nc(-c3ccccc3)c2c1	NPY-Y1 antag 25.9, S1P4 antag 30.0, S1P4 agonist 20.4 | NPY1 antag conf inactive | NPY-Y2 antag ct 19.8 | S1P4 agonist cf 12.5 | S1P1 agonist inactive | S1P4 antag cf 39.1 | S1P1 antag inactive
CCCN1C(=O)/C(=C/c2ccc(OCC(=O)OCC)cc2)NC1=S	S1P4 antag 30, NPY1 pot ag 78 (no result: NPY Y2 blocker) | NPY-Y1 pot conf 122 | NPY-Y2 counter 101 | NPY-Y1 ag 110 | NPY-Y2 ag 105 | CNGC counter 100 | S1P4 antag cf inactive | S1P1 antag inactive
NC(=O)NC(=O)COC(=O)c1cccc(S(=O)(=O)N2CCCCCC2)c1	none (no result: NPY Y2 blocker, NPY-Y1 antag)
COc1ccc(C(=O)NCCCOc2cccc(NC(C)=O)c2)cc1	none (no result: NPY Y2 blocker, NPY-Y1 antag)
Cc1cc(C)nc(NC(=O)c2ccc([N+](=O)[O-])o2)n1	none
CCc1nnc(NC(=O)CCC(=O)NCCc2ccc(OC)c(OC)c2)s1	none
Cc1ccc(NC(=O)COC(=O)c2ccc([N+](=O)[O-])o2)cc1S(=O)(=O)N1CCCCC1	NPY1 pot ag 40.7 (no result: NPY Y2 blocker) | NPY-Y1 pot conf inactive | NPY-Y2 counter inactive | NPY-Y1 ag inactive | NPY-Y2 ag inactive | CNGC counter inactive
CCOc1cc(C)cc2oc(=O)cc(-c3ccccc3)c12	none
CC(C(=O)OCC(=O)c1cccc([N+](=O)[O-])c1)N1C(=O)C2C3CCC(C3)C2C1=O (centres undefined)	none
O=C(c1ccco1)N1N=C(c2ccc(Br)cc2)CC1(O)C(F)(F)F (centres undefined)	none (no result: NPY Y2 blocker)
CCc1nc2ccc(C(=O)NCc3ccco3)cc2nc1CC	none
COc1ccc2c(c1)c(/C=N/Nc1nc3ccccc3[nH]1)c(C)n2C	S1P4 antag 32, NPY1 pot ag 42 (no result: NPY Y2 blocker, NPY-Y1 antag) | NPY-Y1 pot conf 60 | NPY-Y2 counter 47 | NPY-Y1 ag 42 | NPY-Y2 ag 50 | CNGC counter 36 | S1P4 antag cf inactive | S1P1 antag inactive
